Measured values from different studies.
Compare with care: the assays were run in different laboratories.
Target: Serine/threonine-protein kinase Chk2 (CHEK2, Homo sapiens, UniProt O96017)

For `N#CC1(c2ccccn2)CCN(Cc2cc(C(=O)O)c(=O)n3ccccc23)CC1`, the remaining binding was 87% (cell-free assay; competition with immobilised ligand; 1 µM).
With `Nc1ncc(-c2nc(N3CCOCC3)nc(N3CCOCC3)n2)c(C(F)F)n1` the remaining binding was 75% (binding; competition with immobilised ligand; 10 µM).
`O=c1[nH]c2ccccc2n1C1CCN(Cc2ccc(-c3[nH]c4cc5ncnc5cc4nc3-c3ccccc3)cc2)CC1` gave a remaining signal of 100% (cell-free assay; 0.5 µM).
With `Cc1nn(C)cc1-c1nc2c(N3CCN(Cc4ccc(Cl)cc4)CC3)c(Cl)cnc2[nH]1` the remaining binding was 100% (binding; competition with immobilised ligand; 1 µM).
For `Cn1cc(-c2cccc(N3CCc4c(sc5c4CC(C)(C)C5)C3=O)c2CO)cc(Nc2ccncn2)c1=O`, the inhibition was 1% (enzyme activity; inhibitor; 1 µM).
The remaining binding of `Cn1cncc1[C@@](O)(COc1ccc(C#N)cc1-c1ccc(OC(F)(F)F)cc1)c1ccc(C#N)cc1` is reported as 96% (cell-free assay; competition with immobilised ligand; 1 µM).
For `CC(C)(C)c1cc(C=C(C#N)C#N)cc(Br)c1O`, the remaining activity was 104% (enzyme activity; inhibitor; 0.5 µM).
For `COc1ncccc1-c1cnn2ccc(N3CCN(C(=O)OC(C)C)CC3)nc12`, the remaining binding was 77% (binding; competition with immobilised ligand; 1 µM).
For `COc1cc(Nc2ncc(F)c(Nc3ccc4c(n3)NC(=O)C(C)(C)O4)n2)cc(OC)c1OC`, the inhibition was 45% (binding; competition with immobilised ligand; 10 µM).
The inhibition of `Cn1cc(-c2cc(F)cc(N3CCn4c(cc5c4CCCC5)C3=O)c2CO)cc(Nc2ccc(N3CCN(C4COC4)CC3)cn2)c1=O` is reported as 11% (enzyme activity; inhibitor; 0.1 µM).
